Results gathered from unrelated publications.
Compare with care: the assays were run in different laboratories.
Target: Cannabinoid receptor 2 (CNR2, Homo sapiens, UniProt P34972)
Effect on: ligand displacement
Technique: radioligand

Cc1c(C(=O)Nc2ccc(F)nc2)nc(-c2ccc(Cl)cc2Cl)n1-c1ccc(OS(=O)(=O)CCC(F)(F)F)cc1 — Ki (cell membranes): 1.4 nM
CCCCCn1c2ccccc2c2cc(C(=O)N3CCN(CC(=O)NC(C)(C)C)CC3)ccc21 — Ki: 2000 nM
NC(=O)[C@@H]1CC(F)(F)CN1C(=O)c1ccc(N2CC(F)(F)C2)c(OCC2CC2)n1 — Ki (cell membranes): 40 nM
CCOC(=O)C(CC)(CCCSCCOCCOCCNc1ccc([N+](=O)[O-])c2nonc12)NC(=O)c1ccc(C2CC2)c(Cc2ccc(F)cc2)n1 (racemic) — Ki (cell membranes): 22 nM
CCCCCc1cc2c(c(O)c1C(=O)O)C1C=C(C)CCC1C(C)(C)O2 (stereo not drawn) — Ki (cell membranes): 1650 nM
CCOC(=O)C(CC)(CCCSCCOCCOCCOCCNC(=O)OC(C)(C)C)NC(=O)c1ccc(C2CC2)c(Cc2ccc(F)cc2)n1 (stereo not drawn) — Ki (cell membranes): 138 nM
CCCc1cc(O)c2c(c1)OC(C)(C)[C@@H]1CCC(C)=C[C@@H]21 — Ki (cell membranes): 105 nM
CCOC(=O)[C@H](CSC)NC(=O)c1ccc(C2CC2)c(Cc2ccc(F)cc2)n1 — Ki (cell membranes): 3.2 nM
CCCCCc1cc(O)c(C/C=C(\C)CCC2OC2(C)C)c(O)c1 (stereo not drawn) — Ki (cell membranes): 4720 nM
CCOC(=O)C(CCCOC)NC(=O)c1ccc(C2CC2)c(Cc2ccc(F)cc2)n1 (stereo not drawn) — Ki (cell membranes): 17 nM
CCCCCn1cc(C(=O)C2C(C)(C)C2(C)C)c2ccccc21 — Ki (cell membranes): 4.51 nM
CCCCCc1cc(O)c2c(c1)OC(C)(C)[C@@H]1CC[C@](C)(O)[C@@H](O)[C@@H]21 — Ki (cell membranes): 2140 nM
Cc1nonc1Cn1nnc2c(N3CC[C@H](O)C3)nc(C(C)(C)C)nc21 — Ki (cell membranes): 11 nM
C=CCC(CC)(NC(=O)c1ccc(C2CC2)c(Cc2ccc(F)cc2)n1)C(=O)OCC (stereo not drawn) — Ki (cell membranes): 0.8 nM
CCCCC/C=C\C/C=C\C/C=C\C/C=C\CCCC(=O)NCCCl — Ki (cell membranes): 5200 nM
